Results as given in ChEMBL document CHEMBL6177935, “Design and synthesis of novel multi-target tetrabromophthalimides as CBS and Topo-II inhibitors and DNA intercalators” (RSC Med Chem, 2024).
Activity calls are given as the source filed them. The calls are words filed in the database; no cut-off is given here.

Columns and labels:
[1] = (§1) Growth inhibition of human HNO 97 cells at 100 ug/ml measured after 48 hrs by SRB assay relative to control; assay type: functional, HNO 97 cell line; details: HNO 97, 48 h, pooled result: one value given for 15 cell lines, strains, targets or settings, read-out: GI
In short: (§2)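 SRB screen on fifteen human cancer lines. Cells seeded at 3×10^3 per well and left 24 h to attach. A single concentration of 100 µg/mL was tested in triplicate wells for 48 h, with 1% v/v DMSO as vehicle control. Cells fixed in 20% TCA, stained with 0.4% SRB and read at 570 nm. Survival fraction = OD treated/OD control.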

DNA topoisomerase 2-beta [2] = molecular target: T1, DNA topoisomerase 2-beta (Homo sapiens, UniProt Q02880); test: Inhibition of human topoisomerase IIB by sandwich ELISA
T1 sequence (Q02880 whole entry, the tested form may be a part): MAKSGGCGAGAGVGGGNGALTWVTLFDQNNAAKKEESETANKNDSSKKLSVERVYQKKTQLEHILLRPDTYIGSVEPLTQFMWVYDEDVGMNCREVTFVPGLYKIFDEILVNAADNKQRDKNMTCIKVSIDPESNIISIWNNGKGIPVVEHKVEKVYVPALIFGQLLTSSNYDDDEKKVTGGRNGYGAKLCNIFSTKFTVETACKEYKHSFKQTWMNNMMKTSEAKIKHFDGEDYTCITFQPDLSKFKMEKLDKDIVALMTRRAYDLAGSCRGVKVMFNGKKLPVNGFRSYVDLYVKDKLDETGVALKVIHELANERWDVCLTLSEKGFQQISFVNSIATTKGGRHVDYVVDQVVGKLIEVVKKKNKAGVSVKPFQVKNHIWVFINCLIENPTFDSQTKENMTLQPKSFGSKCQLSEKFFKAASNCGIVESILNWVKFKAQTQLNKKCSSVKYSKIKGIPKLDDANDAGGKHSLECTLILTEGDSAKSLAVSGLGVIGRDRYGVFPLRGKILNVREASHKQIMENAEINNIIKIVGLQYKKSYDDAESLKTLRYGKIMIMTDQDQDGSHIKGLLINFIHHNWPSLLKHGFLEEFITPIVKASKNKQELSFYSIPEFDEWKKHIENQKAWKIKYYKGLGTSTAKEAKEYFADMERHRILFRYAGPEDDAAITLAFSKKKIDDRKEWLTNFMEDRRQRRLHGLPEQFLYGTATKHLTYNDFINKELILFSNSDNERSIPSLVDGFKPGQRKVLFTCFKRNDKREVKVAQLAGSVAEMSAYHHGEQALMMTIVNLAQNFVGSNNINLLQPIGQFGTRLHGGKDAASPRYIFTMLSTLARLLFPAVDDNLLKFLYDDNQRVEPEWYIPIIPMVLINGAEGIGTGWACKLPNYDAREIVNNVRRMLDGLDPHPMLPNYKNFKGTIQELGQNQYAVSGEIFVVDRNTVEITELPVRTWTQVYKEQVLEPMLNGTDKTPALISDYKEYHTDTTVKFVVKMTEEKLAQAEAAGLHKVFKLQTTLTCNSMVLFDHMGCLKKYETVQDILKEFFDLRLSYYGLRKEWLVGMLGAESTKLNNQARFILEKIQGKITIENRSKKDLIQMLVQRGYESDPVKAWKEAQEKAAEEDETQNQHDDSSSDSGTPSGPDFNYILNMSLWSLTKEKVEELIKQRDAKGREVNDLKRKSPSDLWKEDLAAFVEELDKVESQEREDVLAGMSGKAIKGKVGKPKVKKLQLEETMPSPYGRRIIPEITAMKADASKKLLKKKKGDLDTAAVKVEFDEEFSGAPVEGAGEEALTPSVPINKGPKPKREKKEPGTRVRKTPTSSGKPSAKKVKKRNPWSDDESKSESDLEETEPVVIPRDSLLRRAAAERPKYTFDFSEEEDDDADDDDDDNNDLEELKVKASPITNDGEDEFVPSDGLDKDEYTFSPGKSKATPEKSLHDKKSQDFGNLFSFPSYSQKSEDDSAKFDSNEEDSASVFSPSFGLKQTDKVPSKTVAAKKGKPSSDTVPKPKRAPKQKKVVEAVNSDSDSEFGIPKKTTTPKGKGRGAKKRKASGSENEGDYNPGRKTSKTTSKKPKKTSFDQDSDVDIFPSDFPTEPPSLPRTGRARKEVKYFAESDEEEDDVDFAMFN

DNA topoisomerase 2-beta [3] = molecular target: T1, DNA topoisomerase 2-beta; test: Inhibition of human topoisomerase IIB-mediated DNA fragmentation
HNO 97 cell line = test: as §1; assay type: functional; details: dose 100.0 µg/ml, pooled result: one value given for 15 cell lines, strains, targets or settings; in short: as §2
HN = test: Growth inhibition of human HN cells at 100 ug/ml measured after 48 hrs by SRB assay relative to control; assay type: functional; details: dose 100.0 µg/ml, pooled result: one value given for 15 cell lines, strains, targets or settings; in short: as §2
MCF7 = test: Growth inhibition of human MCF7 cells at 100 ug/ml measured after 48 hrs by SRB assay relative to control; assay type: functional; details: dose 100.0 µg/ml, pooled result: one value given for 15 cell lines, strains, targets or settings; in short: as §2
MDA-MB-468 = test: Growth inhibition of human MDA-MB-468 cells at 100 ug/ml measured after 48 hrs by SRB assay relative to control; assay type: functional; details: dose 100.0 µg/ml, pooled result: one value given for 15 cell lines, strains, targets or settings; in short: as §2
Caco-2 = test: Growth inhibition of human Caco-2 cells at 100 ug/ml measured after 48 hrs by SRB assay relative to control; assay type: functional; details: dose 100.0 µg/ml, pooled result: one value given for 15 cell lines, strains, targets or settings; in short: as §2
HCT-116 = test: Growth inhibition of human HCT-116 cells at 100 ug/ml measured after 48 hrs by SRB assay relative to control; assay type: functional; details: dose 100.0 µg/ml, pooled result: one value given for 15 cell lines, strains, targets or settings; in short: as §2
HEp-2 = test: Growth inhibition of human HEp-2 cells at 100 ug/ml measured after 48 hrs by SRB assay relative to control; assay type: functional; details: dose 100.0 µg/ml, pooled result: one value given for 15 cell lines, strains, targets or settings; in short: as §2
HepG2 = test: Growth inhibition of human HepG2 cells at 100 ug/ml measured after 48 hrs by SRB assay relative to control; assay type: functional; details: dose 100.0 µg/ml, pooled result: one value given for 15 cell lines, strains, targets or settings; in short: as §2
A-431 = test: Growth inhibition of human A-431 cells at 100 ug/ml measured after 48 hrs by SRB assay relative to control; assay type: functional; details: dose 100.0 µg/ml, pooled result: one value given for 15 cell lines, strains, targets or settings; in short: as §2
A-375 = test: Growth inhibition of human A-375 cells at 100 ug/ml measured after 48 hrs by SRB assay relative to control; assay type: functional; details: dose 100.0 µg/ml, pooled result: one value given for 15 cell lines, strains, targets or settings; in short: as §2
NCI-H1299 = test: Growth inhibition of human NCI-H1299 cells at 100 ug/ml measured after 48 hrs by SRB assay relative to control; assay type: functional; details: dose 100.0 µg/ml, pooled result: one value given for 15 cell lines, strains, targets or settings; in short: as §2
A549 = test: Growth inhibition of human A549 cells at 100 ug/ml measured after 48 hrs by SRB assay relative to control; assay type: functional; details: dose 100.0 µg/ml, pooled result: one value given for 15 cell lines, strains, targets or settings; in short: as §2
PC-3 = test: Growth inhibition of human PC-3 cells at 100 ug/ml measured after 48 hrs by SRB assay relative to control; assay type: functional; details: dose 100.0 µg/ml, pooled result: one value given for 15 cell lines, strains, targets or settings; in short: as §2
FaDu = test: Growth inhibition of human FaDu cells at 100 ug/ml measured after 48 hrs by SRB assay relative to control; assay type: functional; details: dose 100.0 µg/ml, pooled result: one value given for 15 cell lines, strains, targets or settings; in short: as §2
HeLa = test: Growth inhibition of human HeLa cells at 100 ug/ml measured after 48 hrs by SRB assay relative to control; assay type: functional; details: dose 100.0 µg/ml, pooled result: one value given for 15 cell lines, strains, targets or settings; in short: as §2
Tubulin = test: (§3) Inhibition of [3H]-colchicine binding to biotinylated-tubulin (unknown origin) measured after 45 mins by scintillation counting analysis; assay type: protein-complex assay, Homo sapiens
In short: (§4)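 Scintillation proximity assay run at 37 °C. Incubated 45 min at 37 °C, then the plate was read and percent inhibition calculated from raw counts.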

Tubulin (Homo sapiens) = Tubulin (Homo sapiens) (UniProt P68371+Q9H4B7+P0DPH7+P68366+Q13509+Q71U36+P04350+Q3ZCM7+P07437+P68363+Q9BQE3+Q6PEY2+Q13885+Q9BVA1+Q9BUF5); test: as §3; assay type: protein-complex assay; in short: as §4

| inhibition (DNA topoisomerase 2-beta [3]) | inhibition (DNA topoisomerase 2-beta [2]) | SMILES | growth inhibition (GI) (HNO 97 cell line) | growth inhibition (GI) (HN) | growth inhibition (GI) (MCF7) | growth inhibition (GI) (MDA-MB-468) | growth inhibition (GI) (Caco-2) | growth inhibition (GI) (HCT-116) | growth inhibition (GI) (HEp-2) | growth inhibition (GI) (HepG2) | growth inhibition (GI) (A-431) | growth inhibition (GI) (A-375) | growth inhibition (GI) (NCI-H1299) | growth inhibition (GI) (A549) | growth inhibition (GI) (PC-3) | growth inhibition (GI) (FaDu) | growth inhibition (GI) (HeLa) | other results |
| --- | --- | --- | --- | --- | --- | --- | --- | --- | --- | --- | --- | --- | --- | --- | --- | --- | --- | --- |
| Active |  | COc1cccc2c1C(=O)c1c(O)c3c(c(O)c1C2=O)C[C@@](O)(C(=O)CO)C[C@@H]3O[C@H]1C[C@H](N)[C@H](O)[C@H](C)O1 [DOXORUBICIN] |  |  |  |  |  |  |  |  |  |  |  |  |  |  |  | inhibition of growth at 100 µg/mL [1]: 70.2%; IC50 (DNA topoisomerase 2-beta [2]): 12.7 µM |
| Active | Active | CC(=O)n1c(-c2ccc(N3C(=O)c4c(Br)c(Br)c(Br)c(Br)c4C3=O)cc2)nc2ccccc21 | Active | Active | Active | Active | Active | Active | Active | Active | Active | Active | Active | Active | Active | Active | Active | IC50 (Tubulin): 6.94 µM |
| Active | Active | O=C1c2c(Br)c(Br)c(Br)c(Br)c2C(=O)N1c1nnc[nH]1 | Active | Active | Active | Active | Active | Active | Active | Active | Active | Active | Active | Active | Active | Active | Active | inhibition (Tubulin (Homo sapiens)): Active; Weak Inhibition Observed |
